Assay results reported in ChEMBL document CHEMBL5678799 (Biochem J, 2009).

Experiments:
[1] = molecular target: Tyrosine-protein kinase Lck (Homo sapiens) (UniProt P06239); test: (§1) Inhibition of recombinant human N-terminal His6-tagged LCK (2 to 509 residues) expressed in baculovirus infected Sf21 cells assessed as remaining activity at 10 uM using KVEKIGEGTYGVVYK as substrate incubated for 30 mins in presence of [gamma-33P]ATP by filter binding method relative to control
How it was run: (§2)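 Assays ran 30 min at 21 °C, robotically and in the linear range. Remaining activity is given relative to incubations lacking compound, as the average of triplicate determinations ± S.D.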

[2] = molecular target: Ephrin type-A receptor 2 (Homo sapiens) (UniProt P29317); test: Inhibition of recombinant human N-terminal GST-tagged EPHA2 (591 to 976 residues) expressed in Escherichia coli assessed as remaining activity at 1 uM using Poly (Glu,Tyr) as substrate incubated for 30 mins in presence of [gamma-33P]ATP by filter binding method relative to control
How it was run: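 Run robotically for 30 min at 21 °C under linear conditions. Compound at 1 or 10 µM. Percentage activity remaining versus control without compound, triplicate mean ± S.D.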

Homo sapiens [3] = species on record: Homo sapiens; test: Inhibition of choline kinase (unknown origin) assessed as remaining activity at 10 uM using choline as substrate incubated for 30 mins in presence of ATP by Kinase Glo assay relative to control
How it was run: (§3)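 Choline kinase assayed with 1 mM choline, 1 μM ATP in 25 mM glycine/NaOH pH 8.5, 67 mM KCl, 5 mM MgCl2, 1 mM DTT, 30 min at room temperature. Stopped with Kinase-Glo Plus, luminescence read after 10 min. Activity relative to control, triplicate.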

[4] = molecular target: Serine/threonine-protein kinase PAK 6 (Homo sapiens) (UniProt Q9NQU5); test: Inhibition of recombinant human N-terminal GST-tagged PAK6 (2 to 681 residues) expressed in Escherichia coli assessed as remaining activity at 10 uM using RRRLSFAEPG as substrate incubated for 30 mins in presence of [gamma-33P]ATP by filter binding method relative to control
How it was run: (§4)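 Panel assays were run for 30 min at 21 °C, within the linear range for time and enzyme. […] Results are percent activity remaining relative to compound-free control, averaged from triplicate ± S.D.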

mTORC2 (Homo sapiens) = mTORC2 (Homo sapiens) (UniProt P42345+Q6R327+Q9BVC4+Q9BPZ7); settings: HEK293, dose 30-1000 nM, time 30.0 min
Homo sapiens [5] = species on record: Homo sapiens; test: Inhibition of choline kinase (unknown origin) assessed as remaining activity at 1 uM using choline as substrate incubated for 30 mins in presence of ATP by Kinase Glo assay relative to control; how it was run: as §3
[6] = molecular target: Phosphorylase b kinase gamma catalytic chain, skeletal muscle/heart isoform (Homo sapiens) (UniProt Q16816); test: Inhibition of recombinant human N-terminal GST-tagged PHKgamma1 (2 to 297 residues) expressed in Escherichia coli assessed as remaining activity at 1 uM using phosphorylase b peptide as substrate incubated for 30 mins in presence of [gamma-33P]ATP by filter binding method relative to control
How it was run: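 Incubation was 30 min at room temperature (21 °C) under conditions linear with time and enzyme amount. Activity is reported as percent of control lacking compound, triplicate mean ± S.D.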

[7] = molecular target: Tyrosine-protein kinase Yes (Homo sapiens) (UniProt P07947); test: Inhibition of recombinant human N-terminal His6-tagged YES1 (1 to 543 residues) expressed in baculovirus infected Sf21 cells assessed as remaining activity at 1 uM using Poly(Glu,Tyr) as substrate incubated for 30 mins in presence of [gamma-33P]ATP by filter binding assay relative to control
How it was run: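 Radiometric panel assay run robotically at 21 °C for 30 min, linear in time and enzyme. […] Activity is expressed as percentage of the compound-omitted control, averaged from triplicates ± S.D.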

MEF = test: Growth inhibition of MEF cells assessed reduction in cell viability at 3 uM incubated for 1 to 3 days by crystal violet staining based assay; type: toxicity; settings: mouse, time 1-3 day
How it was run: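 MEFs seeded at 20000 cells per 1.91 cm2 well, grown overnight in 10% foetal bovine serum, then cultured 1, 2 or 3 days with 3 μM inhibitor, 100 nM rapamycin or DMSO. Medium changed every 24 h with freshly dissolved inhibitors. Cells fixed in 4% paraformaldehyde, stained with 0.1% Crystal Violet, dye extracted in 10% acetic acid, A590 read. Quadruplicate wells, expressed as % of DMSO control.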

[8] = molecular target: Serine/threonine-protein kinase pim-3 (Homo sapiens) (UniProt Q86V86); test: Inhibition of recombinant human N-terminal His6-tagged PIM3 (2 to 326 residues) expressed in baculovirus infected Sf21 cells assessed as remaining activity at 10 uM using RSRHSSYPAGT as substrate incubated for 30 mins in presence of [gamma-33P]ATP by filter binding method relative to control
[9] = molecular target: Serine/threonine-protein kinase pim-1 (Homo sapiens) (UniProt P11309); test: Inhibition of recombinant human N-terminal His6-tagged PIM1 (2 to 313 residues) expressed in baculovirus infected Sf21 cells assessed as remaining activity at 10 uM using RSRHSSYPAGT as substrate incubated for 30 mins in presence of [gamma-33P]ATP by filter binding method relative to control
How it was run: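 Incubations ran robotically for 30 min at room temperature (21 °C) under linear conditions. Results are percent activity remaining versus controls without compound, as the mean of triplicates ± S.D.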

[10] = molecular target: Ribosomal protein S6 kinase alpha-3 (Homo sapiens) (UniProt P51812); test: Inhibition of recombinant human N-terminal His6-tagged RSK2 (2 to 740 residues) expressed in baculovirus infected Sf21 cells assessed as remaining activity at 1 uM using KKLNRTLSVA as substrate incubated for 30 mins in presence of [gamma-33P]ATP by filter binding method relative to control; how it was run: as §2
[11] = molecular target: Fibroblast growth factor receptor 1 (Homo sapiens) (UniProt P11362); test: Inhibition of recombinant human N-terminal His6-tagged FGFR1 (400 to 820 residues) expressed in baculovirus infected Sf21 cells assessed as remaining activity at 10 uM using Poly(Glu,Tyr) as substrate incubated for 30 mins in presence of [gamma-33P]ATP by filter binding method relative to control; how it was run: as §4
[12] = molecular target: Inhibitor of nuclear factor kappa-B kinase subunit beta (Homo sapiens) (UniProt O14920); test: as §1, with “IKKbeta (1” for “LCK (2”, “736” for “509”, “LDDRHDSGLDSMKDEEY” for “KVEKIGEGTYGVVYK”
How it was run: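 Profiling-centre panel assay performed robotically at 21 °C for 30 min, linear with time and enzyme. […] Values are percent of compound-free control activity, the mean of triplicates ± S.D.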

[13] = molecular target: Eukaryotic elongation factor 2 kinase (Homo sapiens) (UniProt O00418); test: Inhibition of recombinant human N-terminal GST-tagged EF2K (2 to 725 residues) expressed in Escherichia coli assessed as remaining activity at 10 uM using RKKFGESKTKTKEFL as substrate incubated for 30 mins in presence of [gamma-33P]ATP by filter binding method relative to control
How it was run: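 Kinase panel run robotically at 21 °C for 30 min, linear in time and enzyme. […] Compound tested at 1 or 10 µM. Activity given as percentage of incubations without compound, mean of triplicates ± S.D.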

**Q.** How did the Activity [1] turn out when `COc1ccc(-c2ccc3c(N4CCOCC4)nc(N4C[C@@H](C)O[C@@H](C)C4)nc3n2)cc1CO` [Ku-0063794] was run?
**A.** The Activity was 104%.

**Q.** What about the Activity [2] of the same compound?
**A.** Its Activity is 108%.

**Q.** What about the Activity (Homo sapiens [3]) of the same compound?
**A.** Its Activity is 102%.

**Q.** And the Activity [4]?
**A.** Its Activity is 100%.

**Q.** What about the inhibition (mTORC2 (Homo sapiens)) of the same compound?
**A.** The inhibition was “Dose-Dependent Effect”.

**Q.** What about the Activity (Homo sapiens [5]) of the same compound?
**A.** Its Activity is 102%.

**Q.** What about the Activity [6] of the same compound?
**A.** The Activity was 89%.

**Q.** What about the Activity [7] of the same compound?
**A.** Its Activity is 94%.

**Q.** And the “growth inhibition (GI)” value (MEF)?
**A.** Its value is “Toxic”.

**Q.** And the Activity [8]?
**A.** Its Activity is 75%.

**Q.** What about the Activity [9] of the same compound?
**A.** Its Activity is 98%.

**Q.** And the Activity [10]?
**A.** Its Activity is 103%.

**Q.** And the Activity [11]?
**A.** The Activity was 87%.

**Q.** And the Activity [12]?
**A.** The Activity was 89%.

**Q.** And the Activity [13]?
**A.** The Activity was 108%.
